# According to ChEMBL document CHEMBL1629578, “Structure-activity relationships of antimicrobial and lipoteichoic acid-sequestering properties in polyamine sulfonamides” (Antimicrob Agents Chemother, 2009):
# Calls of active or inactive are those of the source. The rule behind the calls is not given here.
# How the values were obtained:
# HEK293 [1] = experiment: Neutralizing activity lipopolysaccharide assessed as inhibition of TLR4-mediated NF-kappaB translocation in HEK293 cells stably transfected TLR4/MD2/CD14/alkaline phosphatase by reporter gene assay; type: cell-based
# Outline: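 HEK-Blue-4 cells (TLR4, MD2, CD14, NF-κB/AP-1-inducible secreted alkaline phosphatase) were grown to confluence and stimulated with E. coli O111:B4 LPS plus graded compound concentrations. Alkaline phosphatase was read with a chromogen at 620 nm. Each dilution was run in quadruplicate and experiments repeated three times.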
# HEK293 [2] = experiment: Sequestration activity Saccharomyces cerevisiae lipoteichoic acid assessed as inhibition of TLR2-mediated NF-kappaB translocation in HEK293 cells stably transfected TLR2/MD2/CD14/alkaline phosphatase by reporter gene assay; type: cell-based; details: Staphylococcus aureus, in the assay text read “Staphylococcus aureus” for “Saccharomyces cerevisiae”
# Outline: (§1)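 HEK-Blue-2 reporter cells (TLR2, MD2, CD14, NF-κB/AP-1-driven secreted alkaline phosphatase) were grown to confluence, then stimulated with LTA purified from S. aureus (n-butanol extraction, delipidated, enzymatically deproteinated) plus graded compound concentrations. sAP was read with a chromogen at 620 nm. Dilutions were run in quadruplicate and experiments repeated three times.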
# HEK293 [3] = experiment: Sequestering activity against lipoteichoic acid assessed as inhibition of TLR2-mediated NF-kappaB induction in HEK293 cells stably transfected TLR2/MD2/CD14/alkaline phosphatase by reporter gene assay
# Escherichia coli = experiment: Antimicrobial activity against Escherichia coli ATCC 9637 at 37 degC by broth microdilution method; type: functional, organism-based
# Outline: (§2)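 Broth microdilution in non-cation-supplemented Mueller-Hinton broth. Mid-log cultures were adjusted to OD600 0.5, diluted 10-fold and added to equal volumes of 2-fold serially diluted compound. Plates were incubated overnight at 37°C and read at 600 nm. MIC was the lowest concentration giving complete growth inhibition. Triplicate points from a representative experiment.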
# HEK293 [4] = experiment: Neutralizing activity against saccharomyces cerevisiae lipoteichoic acid assessed as inhibition of TLR2-mediated NF-kappaB induction in HEK293 cells stably transfected TLR2/MD2/CD14/alkaline phosphatase by reporter gene assay; type: cell-based; details: Staphylococcus aureus, in the assay text read “Staphylococcus aureus” for “Saccharomyces cerevisiae”; outline: as §1
# Staphylococcus aureus = experiment: Antimicrobial activity against Staphylococcus aureus ATCC 13709 at 37 degC by broth microdilution method; type: functional, organism-based; outline: as §2
# [5] = (§3) Sequestering activity against saccharomyces cerevisiae lipoteichoic acid assessed as inhibition of TLR2-mediated NF-kappaB induction in HEK293 cells stably transfected TLR2/MD2/CD14/alkaline phosphatase by reporter gene assay; type: cell-based; details: Staphylococcus aureus, in the assay text read “Staphylococcus aureus” for “saccharomyces cerevisiae”; outline: as §1
# [6] = Aqueous solubility of the compound; type: physicochemical; details: buffer
# HEK293 [7] = experiment: as §3; type: cell-based; details: Staphylococcus aureus, in the assay text read “Staphylococcus aureus” for “Saccharomyces cerevisiae”; outline: as §1
EC50 [5] [µM],solubility [6],Compound,inhibition (HEK293 [1]),inhibition (HEK293 [2]),inhibition (HEK293 [3]),Activity (Escherichia coli),inhibition (HEK293 [4]),Activity (Staphylococcus aureus),Activity (HEK293 [7])
,,CCCCCCCCCCCCS(=O)(=O)NCCCNCCCCNCCCN,Active,Active,Active,,,,
,,CCCCCCCCCCS(=O)(=O)NCCCNCCCNCCCCNCCCN,Active,Active,Active,,,,
,,CCCCCCCCCCCCS(=O)(=O)NCCCNCCCNCCCCNCCCN,Active,Active,Active,Active,,,
60,Insoluble,CCCCCCCCS(=O)(=O)NCCCNCCCNCCCCCCNCCCNCCCNS(=O)(=O)CCCCCCCC.Cl,,,,inactive,inactive,Active,
60,Insoluble,CCCCCCCCCCCCCCCCCCS(=O)(=O)NCCCNCCCNCCCCCCNCCCNCCCNS(=O)(=O)CCCCCCCCCCCCCCCCCC.Cl,,,,,inactive,Active,
,,CCCCCCCCCCS(=O)(=O)NCCCNCCCCNCCCN,Active,Active,Active,,,,
60,Insoluble,CCCCCCCCCCCCCCCCS(=O)(=O)NCCCNCCCNCCCCCCNCCCNCCCNS(=O)(=O)CCCCCCCCCCCCCCCC.Cl,,,,,inactive,Active,
1,,CCCCCCCCCCCCCCCCS(=O)(=O)NCCCNCCCNCCCCNCCCN,Active,Active,Active,Active,,,
,,CCCCCCCCCCCCCCCCCCS(=O)(=O)NCCCNCCCNCCCCNCCCN,Active,Active,Active,,,,
,,CCCCCCCCS(=O)(=O)NCCCNCCCNCCCCNCCCN,Active,Active,Active,,,,
,,CCCCCCCCCCCCCCCCCCS(=O)(=O)NCCCNCCCCNCCCN,Active,Active,Active,,,,
,,CCCCCCCCS(=O)(=O)NCCCNCCCCNCCCN,Active,Active,Active,,,,
60,Insoluble,CCCCCCCCCCS(=O)(=O)NCCCNCCCNCCCCCCNCCCNCCCNS(=O)(=O)CCCCCCCCCC.Cl,,,,inactive,inactive,Active,
,,POLYMYXIN B,,,,,,,Active
60,Insoluble,CCCCCCCCCCCCS(=O)(=O)NCCCNCCCNCCCCCCNCCCNCCCNS(=O)(=O)CCCCCCCCCCCC.Cl,,,,,inactive,Active,
1,,CCCCCCCCCCCCCCCCS(=O)(=O)NCCCNCCCCNCCCN,Active,Active,Active,,,,
